“And” between values parts separate entries of the source, which are not always exact repeats. Identical values can stand only once. “Also recorded” adds a separate entry of the source. Marks after values point to notes of the source that are not given here.
What was measured:
[1] = target: JAK3/JAK1 heterodimer (Homo sapiens, UniProt P23458+P52333); assay: Cellomics pSTAT5 assay, IL-2-stimulated NK-92 cells; type: cell-based
In short: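 NK-92 cells were kept overnight in MEM Alpha with 0.3% FBS and 0.3% horse serum, then plated with DMSO or a 10-point 1:3 dilution series (20 to 0.001 μM) for 10 min. IL-2 (0.5 μg/ml) was then added for 20 min. Cells were fixed, stained for pSTAT5 (pY694) with Alexa Fluor 647 and Hoechst, and imaged. IC50 came from a four-parameter logistic fit.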

[2] = tested on: cytotoxic T-cells, CD3+CD8a+; assay: 14-day rat immunotoxicology, flow cytometry; type: in vivo, Sprague-Dawley rats; conditions: for Change in cytotoxic T-cells, CD3+CD8a+, peripheral blood / Change in cytotoxic T-cells, CD3+CD8a+, spleen: gavage, Compound 1 15 mg/kg, Compound 2 (LY2784544) 30 mg/kg; for Percentage of T-cytotoxic cells (peripheral blood and splenic): pharmacologically active exposures, result in words
[3] = target: T1, JAK2 (Homo sapiens, UniProt O60674); assay: JAK LanthaScreen Kinase Assay; conditions: Biochemical measurement of JAK inhibition, JAK2 IC50±s.d., Table 1
T1 sequence (O60674 whole entry): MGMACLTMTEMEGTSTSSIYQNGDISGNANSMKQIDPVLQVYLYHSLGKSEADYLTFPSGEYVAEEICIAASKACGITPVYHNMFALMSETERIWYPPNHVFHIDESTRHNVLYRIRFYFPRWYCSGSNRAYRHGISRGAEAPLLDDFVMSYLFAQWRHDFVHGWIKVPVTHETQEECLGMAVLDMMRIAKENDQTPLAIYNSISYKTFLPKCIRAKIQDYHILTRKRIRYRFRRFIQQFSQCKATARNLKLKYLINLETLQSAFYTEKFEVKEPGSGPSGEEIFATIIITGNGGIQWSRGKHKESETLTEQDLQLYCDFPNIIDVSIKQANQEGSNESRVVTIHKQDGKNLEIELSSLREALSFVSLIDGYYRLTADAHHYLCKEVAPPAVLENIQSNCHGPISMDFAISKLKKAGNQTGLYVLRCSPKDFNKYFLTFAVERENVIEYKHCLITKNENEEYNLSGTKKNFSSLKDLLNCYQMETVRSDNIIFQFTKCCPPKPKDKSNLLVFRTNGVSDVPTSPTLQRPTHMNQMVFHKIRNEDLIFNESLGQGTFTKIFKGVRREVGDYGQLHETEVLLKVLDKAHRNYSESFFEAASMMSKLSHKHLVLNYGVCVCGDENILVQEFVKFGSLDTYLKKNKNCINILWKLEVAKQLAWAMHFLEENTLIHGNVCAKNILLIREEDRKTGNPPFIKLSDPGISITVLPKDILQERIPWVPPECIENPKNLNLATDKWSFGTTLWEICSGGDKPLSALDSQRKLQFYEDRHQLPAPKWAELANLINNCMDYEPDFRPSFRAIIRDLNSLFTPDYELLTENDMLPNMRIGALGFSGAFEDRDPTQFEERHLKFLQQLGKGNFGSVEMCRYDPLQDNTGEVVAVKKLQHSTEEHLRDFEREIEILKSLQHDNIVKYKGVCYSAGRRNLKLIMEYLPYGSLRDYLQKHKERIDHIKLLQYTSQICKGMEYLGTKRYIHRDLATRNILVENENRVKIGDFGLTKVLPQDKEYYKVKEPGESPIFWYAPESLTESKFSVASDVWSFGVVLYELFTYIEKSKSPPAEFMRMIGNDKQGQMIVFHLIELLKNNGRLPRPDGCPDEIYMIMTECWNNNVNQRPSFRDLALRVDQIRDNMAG

[4] = target: T2, JAK3 (Homo sapiens, UniProt P52333); assay: JAK LanthaScreen Kinase Assay; conditions: second-tier biochemical / LanthaScreen assay
T2 sequence (P52333 1-1124): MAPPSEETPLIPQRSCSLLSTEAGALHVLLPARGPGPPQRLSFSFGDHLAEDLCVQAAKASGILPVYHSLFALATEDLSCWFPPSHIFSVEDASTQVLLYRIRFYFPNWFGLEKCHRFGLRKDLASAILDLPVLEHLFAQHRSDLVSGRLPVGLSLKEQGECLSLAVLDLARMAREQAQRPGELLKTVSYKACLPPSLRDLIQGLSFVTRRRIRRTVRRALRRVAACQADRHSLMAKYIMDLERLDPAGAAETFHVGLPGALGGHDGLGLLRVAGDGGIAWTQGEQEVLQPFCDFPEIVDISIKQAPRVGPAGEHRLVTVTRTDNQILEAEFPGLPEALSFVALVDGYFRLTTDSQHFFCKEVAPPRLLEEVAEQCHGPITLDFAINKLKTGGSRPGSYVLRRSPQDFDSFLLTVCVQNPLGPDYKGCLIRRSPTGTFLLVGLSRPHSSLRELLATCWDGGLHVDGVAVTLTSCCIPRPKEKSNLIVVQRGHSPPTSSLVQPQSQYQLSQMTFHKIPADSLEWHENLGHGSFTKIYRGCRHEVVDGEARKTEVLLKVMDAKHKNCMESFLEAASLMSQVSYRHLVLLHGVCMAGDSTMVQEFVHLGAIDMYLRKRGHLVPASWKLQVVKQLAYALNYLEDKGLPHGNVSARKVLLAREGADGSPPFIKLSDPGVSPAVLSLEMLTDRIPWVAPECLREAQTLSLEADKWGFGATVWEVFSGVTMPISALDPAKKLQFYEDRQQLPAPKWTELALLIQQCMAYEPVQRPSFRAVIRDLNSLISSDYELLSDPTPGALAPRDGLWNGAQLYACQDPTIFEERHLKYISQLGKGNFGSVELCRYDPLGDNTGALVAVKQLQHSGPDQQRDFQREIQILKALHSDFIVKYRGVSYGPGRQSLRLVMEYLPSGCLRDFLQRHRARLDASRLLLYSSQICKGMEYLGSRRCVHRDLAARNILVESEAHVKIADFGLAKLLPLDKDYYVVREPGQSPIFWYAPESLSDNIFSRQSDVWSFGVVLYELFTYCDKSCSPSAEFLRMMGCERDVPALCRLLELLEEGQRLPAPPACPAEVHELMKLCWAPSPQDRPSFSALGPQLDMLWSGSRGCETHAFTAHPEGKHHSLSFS

[5] = target: TEL-JAK3 (Homo sapiens, UniProt P41212+P52333); assay: AlphaScreen SureFire pSTAT5 assay, Ba/F3 TEL-JAK3; type: cell-based
[6] = target: JAK2 R564Q (Homo sapiens, UniProt O60674, R564Q); assay: Western blot pSTAT5, HEK293T JAK2 R564Q; type: cell-based; conditions: HEK293 cells expressing JAK2 R564Q, 1 h
Chain of JAK2 R564Q (O60674 whole entry R564Q): as the sequence (O60674 whole entry) above, with R564Q counted along it

[7] = target: T3, JAK2V617F (Homo sapiens, UniProt O60674, V617F); assay: Western blot pSTAT5, Ba/F3 JAK2V617F; type: cell-based; conditions: 50 nM–20 μM, 2 h
T3 sequence (O60674 whole entry V617F): as the sequence (O60674 whole entry) above, with V617F counted along it

[8] = target: T3, JAK2V617F; assay: Western blot pSTAT5, HEK293T JAK2V617F; type: cell-based; conditions: HEK293 cells expressing JAK2V617F, 1 h
[9] = target: wild-type JAK2 (Homo sapiens, UniProt O60674); assay: Western blot pSTAT5, IL-3-stimulated Ba/F3 wild-type JAK2; type: cell-based; conditions: Ba/F3 wild-type JAK2, 50 and 200 nM
Chain of wild-type JAK2 (O60674 whole entry): as the sequence (O60674 whole entry) above

[10] = tested on: Ba/F3-JAK2V617F-GFP tumor cells, erythroid progenitors, peripheral blood counts; assay: 8-day mouse hematologic disease model, hematopoiesis; type: in vivo, SCID mice; conditions: result in words
In short: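 This was an 8-day version of the intravenous Ba/F3-JAK2V617F-GFP SCID mouse model. Dosing at 5, 20, 40 or 80 mg/kg began one day before tumor cell infusion and continued twice daily for 8 days. Splenocytes were analysed by FACS for GFP-positive tumor cells and for erythroid progenitors stained with Ter119-APC and CD71-PE, with 7-AAD excluding nonviable cells. Peripheral blood counts were also taken.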

[11] = target: TEL-JAK2 (Homo sapiens, UniProt O60674+P41212); assay: AlphaScreen SureFire pSTAT5 assay, Ba/F3 TEL-JAK2; type: cell-based
Chain of TEL-JAK2 (O60674 840-1132 limits assumed, one chain of several): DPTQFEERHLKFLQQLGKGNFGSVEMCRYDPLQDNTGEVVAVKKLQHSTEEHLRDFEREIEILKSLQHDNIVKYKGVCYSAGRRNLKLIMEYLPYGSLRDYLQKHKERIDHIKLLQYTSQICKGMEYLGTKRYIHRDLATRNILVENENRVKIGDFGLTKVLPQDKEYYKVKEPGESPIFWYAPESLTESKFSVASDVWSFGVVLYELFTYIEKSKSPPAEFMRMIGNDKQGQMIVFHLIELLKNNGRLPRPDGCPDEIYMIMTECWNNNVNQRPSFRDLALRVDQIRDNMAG

[12] = 14-day rat pilot toxicology study; type: in vivo; conditions: 30, 60, or 100 mg/kg
[13] = target: JAK2 H538Q (Homo sapiens, UniProt O60674, H538Q); assay: Western blot pSTAT5, HEK293T JAK2 H538Q; type: cell-based; conditions: HEK293 cells expressing JAK2 H538Q, 1 h
Chain of JAK2 H538Q (O60674 whole entry H538Q): as the sequence (O60674 whole entry) above, with H538Q counted along it

[14] = tested on: Ba/F3-JAK2V617F-GFP tumor burden; assay: 14-day in vivo efficacy, JAK2V617F-induced mouse MPN model; design: species or system SCID mice
In short: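 SCID mice received 1 × 10^7 Ba/F3-JAK2V617F-GFP cells intravenously (six mice/group). Twice-daily oral gavage at 2.5–80.0 mg/kg started 7 days after infusion and ran 14 days. Endpoints were complete blood counts from cardiac puncture, spleen weight, and FACS of splenocytes for total number and percentage of GFP-positive cells. Dunnett's test at α=0.05.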

[15] = tested on: JAK2V617F signaling in Ba/F3-JAK2V617F-GFP ascitic tumor cells; assay: In vivo target inhibition, pSTAT5 in mouse ascitic tumor model; design: species or system SCID mice
In short: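 Ascitic tumors were grown in CB17 SCID mice for 7 days after intraperitoneal implantation of 1 × 10^7 Ba/F3-JAK2V617F-GFP cells. A single oral gavage dose (2.5–80.0 mg/kg, six animals/group) was given and tumor cells were collected 30 min later. For time courses, 20, 40 or 80 mg/kg was given with collection at 0.25–6.0 h. Cells were fixed, stained 2 h for pSTAT5 (pY694), and analysed by flow cytometry. Statistics used ANOVA with Dunnett's test and a four-parameter logistic fit.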

[16] = target: TEL-JAK1 (Homo sapiens, UniProt P23458+P41212); assay: AlphaScreen SureFire pSTAT5 assay, Ba/F3 TEL-JAK1; type: cell-based
Chain of TEL-JAK1 (P23458 875-1154 limits assumed, one chain of several): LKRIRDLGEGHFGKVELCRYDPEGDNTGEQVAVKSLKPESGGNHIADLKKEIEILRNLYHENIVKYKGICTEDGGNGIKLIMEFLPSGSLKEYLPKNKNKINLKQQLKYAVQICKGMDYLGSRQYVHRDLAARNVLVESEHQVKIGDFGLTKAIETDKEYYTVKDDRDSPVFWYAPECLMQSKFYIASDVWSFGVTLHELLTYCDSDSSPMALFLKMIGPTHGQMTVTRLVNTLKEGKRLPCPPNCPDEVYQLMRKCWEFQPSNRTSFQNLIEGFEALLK

[17] = target: JAK2Y931C (Homo sapiens, UniProt O60674, Y931C); assay: Western blot pSTAT5, HEK293T JAK2Y931C; type: cell-based; conditions: HEK293 cells expressing JAK2Y931C, 1 h
Chain of JAK2Y931C (O60674 whole entry Y931C): as the sequence (O60674 whole entry) above, with Y931C counted along it

[18] = target: T1, JAK2; assay: Cellomics pSTAT5 assay, EPO-stimulated TF-1 cells; type: cell-based
In short: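 TF-1 cells were starved overnight in RPMI with 0.6% FBS, then plated at 2 × 10^5 cells/well with DMSO or a 10-point 1:3 dilution series (20 to 0.001 μM). After 10 min, erythropoietin (1.6 units/ml) was added for 20 min. Cells were fixed, stained with anti-pSTAT5 (pY694) Alexa Fluor 647 and Hoechst, and imaged. IC50 came from a four-parameter logistic fit.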

[19] = tested on: Ba/F3 cells expressing JAK2V617F; assay: MTS cell proliferation assay, Ba/F3 JAK2V617F; type: cell-based, murine; conditions: Mus musculus, BaF3, 72 h, read-out: Cell proliferation assay V617F IC50±s.d.
[20] = tested on: Ba/F3 cells expressing JAK2V617F; assay: Caspase-Glo 3/7 apoptosis assay; type: cell-based, murine; conditions: Mus musculus, BaF3, 18 h, read-out: Induction of apoptosis EC50 (Caspase3/7-glo)
[21] = target: IL-3-activated wild-type JAK2 (Homo sapiens, UniProt O60674); assay: AlphaScreen SureFire pSTAT5 assay, IL-3-stimulated Ba/F3 wild-type JAK2; type: cell-based
Chain of IL-3-activated wild-type JAK2 (O60674 whole entry): as the sequence (O60674 whole entry) above

[22] = target: T3, JAK2V617F; assay: AlphaScreen SureFire pSTAT5 assay, Ba/F3-JAK2V617F; type: cell-based

Chain of JAK3/JAK1 heterodimer (P23458 whole entry, one chain of several): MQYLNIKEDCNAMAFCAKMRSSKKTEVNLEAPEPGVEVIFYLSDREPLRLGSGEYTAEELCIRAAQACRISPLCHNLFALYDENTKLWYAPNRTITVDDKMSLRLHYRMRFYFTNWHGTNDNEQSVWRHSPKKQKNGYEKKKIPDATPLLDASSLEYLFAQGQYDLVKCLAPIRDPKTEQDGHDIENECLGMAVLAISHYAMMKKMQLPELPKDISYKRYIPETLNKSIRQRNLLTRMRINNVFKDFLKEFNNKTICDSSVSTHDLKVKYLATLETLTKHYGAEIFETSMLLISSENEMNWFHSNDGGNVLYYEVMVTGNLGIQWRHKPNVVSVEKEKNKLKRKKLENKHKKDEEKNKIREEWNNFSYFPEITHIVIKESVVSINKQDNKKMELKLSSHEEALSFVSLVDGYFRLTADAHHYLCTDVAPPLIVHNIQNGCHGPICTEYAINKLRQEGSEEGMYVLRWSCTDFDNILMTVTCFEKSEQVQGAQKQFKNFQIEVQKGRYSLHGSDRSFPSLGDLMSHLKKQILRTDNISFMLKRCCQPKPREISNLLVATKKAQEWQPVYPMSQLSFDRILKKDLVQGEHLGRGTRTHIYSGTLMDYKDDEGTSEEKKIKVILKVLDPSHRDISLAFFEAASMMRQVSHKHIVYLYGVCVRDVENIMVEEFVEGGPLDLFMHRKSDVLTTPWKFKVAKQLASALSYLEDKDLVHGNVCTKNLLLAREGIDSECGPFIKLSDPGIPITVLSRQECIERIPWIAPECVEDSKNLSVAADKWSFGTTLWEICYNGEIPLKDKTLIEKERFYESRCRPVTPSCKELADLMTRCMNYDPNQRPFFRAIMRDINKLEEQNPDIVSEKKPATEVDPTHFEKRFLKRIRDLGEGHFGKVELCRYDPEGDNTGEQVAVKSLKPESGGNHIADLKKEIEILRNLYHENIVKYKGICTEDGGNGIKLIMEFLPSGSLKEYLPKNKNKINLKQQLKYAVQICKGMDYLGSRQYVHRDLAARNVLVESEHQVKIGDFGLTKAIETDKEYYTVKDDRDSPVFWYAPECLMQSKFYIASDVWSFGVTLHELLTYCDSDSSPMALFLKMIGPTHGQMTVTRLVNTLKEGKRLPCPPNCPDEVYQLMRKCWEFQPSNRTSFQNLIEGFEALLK
Chain of JAK3/JAK1 heterodimer (P14784 27-551 partner, one chain of several): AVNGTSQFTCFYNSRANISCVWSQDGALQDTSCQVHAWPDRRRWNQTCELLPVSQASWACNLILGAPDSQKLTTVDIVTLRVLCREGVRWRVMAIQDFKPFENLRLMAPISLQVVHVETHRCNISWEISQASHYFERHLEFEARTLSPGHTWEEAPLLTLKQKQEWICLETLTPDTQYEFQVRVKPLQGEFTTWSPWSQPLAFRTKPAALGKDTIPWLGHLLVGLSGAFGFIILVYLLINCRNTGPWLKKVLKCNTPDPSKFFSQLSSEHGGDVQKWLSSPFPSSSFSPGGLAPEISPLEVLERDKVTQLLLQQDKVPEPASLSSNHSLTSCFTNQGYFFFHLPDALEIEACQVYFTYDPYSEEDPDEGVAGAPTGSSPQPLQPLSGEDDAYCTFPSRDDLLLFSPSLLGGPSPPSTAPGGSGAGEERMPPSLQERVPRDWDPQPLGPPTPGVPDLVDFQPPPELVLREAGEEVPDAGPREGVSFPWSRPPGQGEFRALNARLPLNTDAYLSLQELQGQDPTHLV
Chain of JAK3/JAK1 heterodimer (P31785 23-369 partner, one chain of several): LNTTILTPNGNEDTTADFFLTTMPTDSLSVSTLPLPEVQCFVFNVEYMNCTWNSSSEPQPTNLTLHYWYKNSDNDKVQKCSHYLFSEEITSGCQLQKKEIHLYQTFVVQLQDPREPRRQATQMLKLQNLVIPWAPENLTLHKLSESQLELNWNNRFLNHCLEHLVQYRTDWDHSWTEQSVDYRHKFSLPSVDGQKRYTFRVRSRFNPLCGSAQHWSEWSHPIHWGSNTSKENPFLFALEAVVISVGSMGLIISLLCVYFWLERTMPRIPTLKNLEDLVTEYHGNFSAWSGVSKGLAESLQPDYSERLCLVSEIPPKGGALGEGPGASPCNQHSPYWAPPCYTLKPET

SMILES: Cc1cc(Nc2ccc3ncn([C@@H]4CCc5ccc(F)cc54)c3n2)[nH]n1.Cl.Cl [Compound 1, 3-[(1R)-6-fluoro-2,3-dihydro-1H-inden-1-yl]-N-(3-methyl-1H-pyrazol-5-yl)-3H-imidazo[4,5-b]pyridin-5-amine dihydrochloride]
- IC50 [1]: 228 ± 76 nM
- Change in cytotoxic T-cells, CD3+CD8a+, peripheral blood [2]: −39 (P<0.05) %
- Change in cytotoxic T-cells, CD3+CD8a+, spleen [2]: −42 (P<0.05) ^d %
- Percentage of T-cytotoxic cells (peripheral blood and splenic) [2]: statistically significant decrease
- IC50 [3]: 2 nM
- Selectivity for JAK2 over JAK3, biochemical [4]: fourfold

SMILES: Cc1cc(Nc2cc(CN3CCOCC3)c3nc(C)c(Cc4ccc(Cl)cc4F)n3n2)n[nH]1 [LY2784544, 3-(4-chloro-2-fluorobenzyl)-2-methyl-N-(5-methyl-1H-pyrazol-3-yl)-8-(morpholinomethyl)imidazo[1,2-b]pyridazin-6-amine]
- IC50 [5]: 4740 ± 738 nM
- Inhibition of STAT5 phosphorylation, western blot [6]: effectively inhibited
- Inhibition of STAT5 phosphorylation, western blot [7]: potently inhibited
- Inhibition of STAT5 phosphorylation, western blot [8]: effectively inhibited
- Inhibition of IL-3-stimulated STAT5 phosphorylation, western blot [9]: marginal inhibition
- Percentage of Ba/F3-JAK2V617F-GFP-positive cells in spleen ([10]; 40 mg/kg (P=8 × 10^−4) and 80 mg/kg (P=8 × 10^−7) BID, 8 days): significantly reduced
- Effect on erythroid progenitor (CD71+/Ter119+) cells ([10]; 5–80 mg/kg BID, 8 days): no effect; also recorded: did not affect
- Effect on peripheral blood reticulocytes ([10]; 5–80 mg/kg BID, 8 days): no effect; also recorded: did not reduce
- Effect on platelets [10]: no effect
- IC50 [1]: 942 ± 255 nM
- IC50 [11]: 191 ± 36 nM
- Gastric- and intestine-related toxicity [12]: No gastric- and intestine-related toxicity was observed
- Change in cytotoxic T-cells, CD3+CD8a+, peripheral blood [2]: No change
- Change in cytotoxic T-cells, CD3+CD8a+, spleen [2]: No change
- Percentage of T-cytotoxic cells (peripheral blood and splenic) [2]: did not decrease
- Inhibition of STAT5 phosphorylation, western blot [13]: effectively inhibited
- Spleen mass reduction ([14]; 20 mg/kg BID, 14 days): about 20%
- Decrease in GFP-positive Ba/F3-JAK2V617F cells ([14]; 20 mg/kg BID, 14 days, spleen): ~50%
- Reduction of the number of Ba/F3 cells expressing JAK2V617F ([14]; 20, 40 or 80 mg/kg, BID): ≥ 50%
- TED50 for tumor burden reduction ([14]; oral, twice daily, 14 days, Ba/F3-JAK2V617F-GFP cells in spleen): 13.7 mg/kg
- TEC50, plasma concentration to inhibit 50% of STAT5 phosphorylation ([15]; 30 min after oral dosing): 699.0 ng/ml and 1.49 μM
- Duration of statistically significant inhibition of STAT5 phosphorylation ([15]; single 40 mg/kg oral dose): at least 2 h
- Duration of statistically significant inhibition of STAT5 phosphorylation ([15]; single 80 mg/kg oral dose): at least 6 h
- TED50, dose to inhibit 50% of STAT5 phosphorylation ([15]; single oral dose, 30 min after dosing, ascitic tumor cells): 12.7 mg/kg
- IC50 [16]: 2900 ± 486 nM
- Inhibition of STAT5 phosphorylation, western blot [17]: much less potency
- IC50 [18]: 45 ± 19 nM
- IC50 [19]: 55 ± 4 nM
- EC50 [20]: 113 ± 0.023 nM

SMILES: Cc1cc(Nc2nc(N[C@@H](C)c3ncc(F)cn3)ncc2Cl)n[nH]1 [AZD1480, reference compound]
- IC50 [5]: 2550 ± 345 nM
- IC50 [11]: 139 ± 47 nM
- IC50 [16]: 663 ± 74 nM
- IC50 [21]: 181 ± 132 nM
- IC50 [22]: 19 ± 13 nM
- IC50 [19]: 43 ± 1 nM

Reference: publication PMC3641321 (Blood Cancer Journal, 2013)
